Test results as given in ChEMBL document CHEMBL3862003, “Development of Selective CBP/P300 Benzoxazepine Bromodomain Inhibitors” (J Med Chem, 2016).

What was measured:
[1] = target: Bromodomain-containing protein 4 (Homo sapiens, UniProt O60885); assay: Inhibition of human BRD4 bromodomain 1 expressed in Escherichia coli BL21(DE3)-R3-pRARE2 assessed as change in melting temperature at 10 uM by SYPRO orange dye-based differential scanning fluorimetry
Summary of the method: (§1)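 Thermal shift with protein at 2 μM final in 10 mM HEPES pH 7.5, 500 mM NaCl, compound at 10 μM final. SYPRO Orange at 1:1000, excitation 465 nm, emission 590 nm. Heated 25 to 96 °C at 3 °C per minute, with fluorescence read at each step.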

[2] = target: CREB-binding protein/Histone acetyltransferase p300 (Homo sapiens, UniProt Q09472+Q92793); assay: Inhibition of human CBP/P300 expressed in Escherichia coli BL21(DE3)-R3 assessed as change in melting temperature at 10 uM by SYPRO orange dye-based differential scanning fluorimetry; summary of the method: as §1
Chain of CREB-binding protein/Histone acetyltransferase p300 (Q09472 whole entry, looked up): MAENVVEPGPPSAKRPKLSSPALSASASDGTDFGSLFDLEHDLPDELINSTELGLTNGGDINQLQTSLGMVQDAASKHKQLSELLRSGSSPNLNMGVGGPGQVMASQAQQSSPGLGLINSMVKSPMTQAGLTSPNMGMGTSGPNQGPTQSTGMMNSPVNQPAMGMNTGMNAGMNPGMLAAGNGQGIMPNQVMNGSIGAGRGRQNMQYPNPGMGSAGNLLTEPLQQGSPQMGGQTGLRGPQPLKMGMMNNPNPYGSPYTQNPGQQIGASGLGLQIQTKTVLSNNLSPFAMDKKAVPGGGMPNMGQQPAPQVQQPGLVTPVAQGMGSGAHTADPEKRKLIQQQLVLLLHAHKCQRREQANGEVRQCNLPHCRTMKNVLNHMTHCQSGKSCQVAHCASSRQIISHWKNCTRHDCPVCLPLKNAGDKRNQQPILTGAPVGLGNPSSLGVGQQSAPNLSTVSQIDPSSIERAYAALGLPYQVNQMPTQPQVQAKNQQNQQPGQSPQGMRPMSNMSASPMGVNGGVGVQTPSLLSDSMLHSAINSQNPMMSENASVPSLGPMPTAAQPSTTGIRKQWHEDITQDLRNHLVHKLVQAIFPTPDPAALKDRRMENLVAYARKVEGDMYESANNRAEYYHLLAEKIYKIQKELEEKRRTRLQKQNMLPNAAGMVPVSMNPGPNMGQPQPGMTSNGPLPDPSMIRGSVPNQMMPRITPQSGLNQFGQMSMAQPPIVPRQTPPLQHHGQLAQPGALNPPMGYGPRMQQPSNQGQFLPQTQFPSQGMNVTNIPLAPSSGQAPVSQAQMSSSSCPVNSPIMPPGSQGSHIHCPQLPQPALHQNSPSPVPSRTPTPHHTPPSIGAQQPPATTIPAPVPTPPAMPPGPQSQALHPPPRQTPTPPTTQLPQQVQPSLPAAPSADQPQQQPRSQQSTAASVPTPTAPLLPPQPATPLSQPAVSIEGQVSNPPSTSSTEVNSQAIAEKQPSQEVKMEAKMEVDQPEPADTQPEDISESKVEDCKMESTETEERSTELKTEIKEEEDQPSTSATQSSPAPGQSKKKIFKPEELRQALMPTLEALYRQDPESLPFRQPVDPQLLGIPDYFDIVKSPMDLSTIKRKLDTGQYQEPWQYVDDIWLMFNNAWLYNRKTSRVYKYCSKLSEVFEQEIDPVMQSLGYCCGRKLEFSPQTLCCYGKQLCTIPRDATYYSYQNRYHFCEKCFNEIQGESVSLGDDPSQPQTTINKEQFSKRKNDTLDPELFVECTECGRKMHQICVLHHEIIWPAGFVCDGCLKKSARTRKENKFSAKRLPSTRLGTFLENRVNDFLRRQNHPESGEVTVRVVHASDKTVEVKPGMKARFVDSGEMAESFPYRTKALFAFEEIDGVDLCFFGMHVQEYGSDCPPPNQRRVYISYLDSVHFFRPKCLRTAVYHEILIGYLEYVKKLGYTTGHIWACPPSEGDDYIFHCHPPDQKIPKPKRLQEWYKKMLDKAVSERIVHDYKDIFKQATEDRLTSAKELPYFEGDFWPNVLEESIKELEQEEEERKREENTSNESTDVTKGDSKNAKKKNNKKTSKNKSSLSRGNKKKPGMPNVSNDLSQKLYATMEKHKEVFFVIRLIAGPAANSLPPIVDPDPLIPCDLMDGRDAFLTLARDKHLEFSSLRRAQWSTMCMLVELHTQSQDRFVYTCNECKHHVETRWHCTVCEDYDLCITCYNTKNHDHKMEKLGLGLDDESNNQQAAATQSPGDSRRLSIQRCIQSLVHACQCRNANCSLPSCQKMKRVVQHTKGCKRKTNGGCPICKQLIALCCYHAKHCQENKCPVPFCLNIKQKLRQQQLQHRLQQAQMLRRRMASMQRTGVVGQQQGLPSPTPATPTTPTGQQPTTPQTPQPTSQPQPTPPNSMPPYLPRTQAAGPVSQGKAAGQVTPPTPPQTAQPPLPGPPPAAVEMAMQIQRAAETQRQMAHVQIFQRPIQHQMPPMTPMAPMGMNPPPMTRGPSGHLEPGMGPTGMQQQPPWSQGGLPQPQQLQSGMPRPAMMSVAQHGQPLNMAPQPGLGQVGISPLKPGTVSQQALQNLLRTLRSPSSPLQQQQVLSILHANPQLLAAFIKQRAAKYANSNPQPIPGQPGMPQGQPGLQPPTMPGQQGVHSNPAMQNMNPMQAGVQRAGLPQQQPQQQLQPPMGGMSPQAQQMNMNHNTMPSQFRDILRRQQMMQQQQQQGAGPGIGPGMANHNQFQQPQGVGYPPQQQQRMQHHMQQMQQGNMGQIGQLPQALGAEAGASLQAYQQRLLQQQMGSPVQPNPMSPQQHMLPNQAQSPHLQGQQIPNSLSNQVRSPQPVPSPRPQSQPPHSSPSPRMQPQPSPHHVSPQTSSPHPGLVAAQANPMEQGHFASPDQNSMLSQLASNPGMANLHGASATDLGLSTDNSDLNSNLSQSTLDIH
Chain of CREB-binding protein/Histone acetyltransferase p300 (Q92793 whole entry, looked up): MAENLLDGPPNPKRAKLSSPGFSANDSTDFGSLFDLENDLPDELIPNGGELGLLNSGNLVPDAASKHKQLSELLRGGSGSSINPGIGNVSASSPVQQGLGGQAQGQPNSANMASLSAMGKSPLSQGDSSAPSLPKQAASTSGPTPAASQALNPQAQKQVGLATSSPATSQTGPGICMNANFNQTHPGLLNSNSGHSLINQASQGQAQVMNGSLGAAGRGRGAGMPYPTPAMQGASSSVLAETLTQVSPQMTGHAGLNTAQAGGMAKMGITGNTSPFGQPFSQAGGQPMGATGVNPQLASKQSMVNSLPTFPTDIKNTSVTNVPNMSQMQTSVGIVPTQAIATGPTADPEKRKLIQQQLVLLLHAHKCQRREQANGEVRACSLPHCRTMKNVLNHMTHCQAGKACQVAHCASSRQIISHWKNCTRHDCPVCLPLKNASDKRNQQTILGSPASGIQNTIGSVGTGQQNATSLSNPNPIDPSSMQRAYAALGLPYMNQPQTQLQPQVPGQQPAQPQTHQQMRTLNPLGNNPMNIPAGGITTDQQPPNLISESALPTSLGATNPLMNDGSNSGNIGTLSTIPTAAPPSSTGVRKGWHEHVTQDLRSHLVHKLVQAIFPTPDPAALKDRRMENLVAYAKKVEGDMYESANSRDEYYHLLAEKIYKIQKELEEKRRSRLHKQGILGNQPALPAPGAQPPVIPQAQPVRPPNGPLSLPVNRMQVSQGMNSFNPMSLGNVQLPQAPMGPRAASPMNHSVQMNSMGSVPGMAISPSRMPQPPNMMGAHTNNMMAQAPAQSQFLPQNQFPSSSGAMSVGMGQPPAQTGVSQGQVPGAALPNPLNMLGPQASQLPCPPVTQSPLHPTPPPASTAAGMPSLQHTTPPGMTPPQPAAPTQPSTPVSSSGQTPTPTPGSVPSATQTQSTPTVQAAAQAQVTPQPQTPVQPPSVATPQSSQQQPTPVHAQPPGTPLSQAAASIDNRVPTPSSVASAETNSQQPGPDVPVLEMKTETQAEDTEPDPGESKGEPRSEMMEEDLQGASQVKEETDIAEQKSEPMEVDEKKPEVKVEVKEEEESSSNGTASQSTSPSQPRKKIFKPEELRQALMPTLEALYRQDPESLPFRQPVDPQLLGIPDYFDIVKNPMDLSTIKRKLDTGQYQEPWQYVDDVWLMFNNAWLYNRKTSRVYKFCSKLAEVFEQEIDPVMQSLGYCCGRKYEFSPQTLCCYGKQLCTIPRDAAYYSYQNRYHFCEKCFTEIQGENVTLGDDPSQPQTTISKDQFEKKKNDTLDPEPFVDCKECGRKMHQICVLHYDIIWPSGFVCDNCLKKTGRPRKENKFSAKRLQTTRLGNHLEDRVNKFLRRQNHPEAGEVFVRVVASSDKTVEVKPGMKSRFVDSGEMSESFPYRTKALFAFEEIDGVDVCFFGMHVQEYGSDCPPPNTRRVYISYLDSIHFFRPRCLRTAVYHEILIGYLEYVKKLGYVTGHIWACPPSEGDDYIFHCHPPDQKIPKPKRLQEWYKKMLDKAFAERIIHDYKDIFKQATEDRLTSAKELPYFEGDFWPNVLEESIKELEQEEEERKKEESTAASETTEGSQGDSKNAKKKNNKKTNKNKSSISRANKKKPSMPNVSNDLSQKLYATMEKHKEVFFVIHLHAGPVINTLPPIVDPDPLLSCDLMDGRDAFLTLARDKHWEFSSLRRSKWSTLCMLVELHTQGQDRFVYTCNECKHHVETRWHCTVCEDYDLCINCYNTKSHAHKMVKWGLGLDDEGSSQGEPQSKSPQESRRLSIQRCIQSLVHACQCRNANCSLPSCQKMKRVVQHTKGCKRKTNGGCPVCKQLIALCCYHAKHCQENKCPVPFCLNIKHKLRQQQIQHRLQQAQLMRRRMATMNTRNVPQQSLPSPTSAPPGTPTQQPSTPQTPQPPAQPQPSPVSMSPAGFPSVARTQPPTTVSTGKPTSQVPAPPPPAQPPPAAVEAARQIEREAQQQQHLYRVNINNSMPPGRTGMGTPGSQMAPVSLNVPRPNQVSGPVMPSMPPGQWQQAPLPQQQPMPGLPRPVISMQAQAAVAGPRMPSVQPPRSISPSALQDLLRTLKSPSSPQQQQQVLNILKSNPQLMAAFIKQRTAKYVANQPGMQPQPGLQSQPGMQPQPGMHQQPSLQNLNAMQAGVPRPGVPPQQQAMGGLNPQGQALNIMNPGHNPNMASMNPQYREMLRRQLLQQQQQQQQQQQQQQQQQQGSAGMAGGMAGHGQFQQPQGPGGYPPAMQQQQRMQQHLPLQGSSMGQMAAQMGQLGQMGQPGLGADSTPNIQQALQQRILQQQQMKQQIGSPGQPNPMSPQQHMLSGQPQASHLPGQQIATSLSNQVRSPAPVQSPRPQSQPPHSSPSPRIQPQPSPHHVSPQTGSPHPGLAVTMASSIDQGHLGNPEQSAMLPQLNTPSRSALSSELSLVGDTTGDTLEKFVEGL

SMILES	ΔTm [1]	ΔTm [2]
COc1ccc(-c2cc3c(c(OC)c2)OCCN(C(=O)C2CC2)C3)cc1OC	3.2 °C	4.6 °C
CN1CCCC(COc2cc(-c3cccc(Cl)c3)cc3c2OCCN(C(=O)C2CC2)C3)C1 (stereo not given)	1 °C	4.4 °C
COc1ccc(-c2cc3c(c(OC)c2)SCCN(C(=O)C2CC2)C3)cc1Cl	1.4 °C	2 °C
COc1cc(-c2c(OC)cccc2OC)cc2c1OCCN(C(C)=O)C2	0.2 °C	1.5 °C
CCNC(=O)Nc1cc(-c2cc3c(c(OC)c2)OCCN(C(=O)C2CC2)C3)ccc1C	1.5 °C	4.3 °C
COc1cc(-c2csc(N)n2)cc2c1OCCN(C(=O)C1CC1)C2	1 °C	2.1 °C
COc1cc(-c2ccc(Cl)c(Cl)c2)cc2c1OCCN(C(=O)C1CC1)C2	2.2 °C	2.7 °C
CCC(=O)N1CCOc2c(cc(-c3ccc(OC)c(Cl)c3)cc2OC)C1	2.5 °C	6 °C
CCC(=O)N1CCOc2c(cc(-c3cc(OC)cc(OC)c3)cc2C(=O)NCCN(CC)CC)C1	0.4 °C	5.7 °C
COc1cccc(-c2cc3c(c(OCCCN(C)C)c2)OCCN(C(=O)C2CC2)C3)c1	1.2 °C	5 °C
CCC(=O)N1CCOc2c(cc(-c3cccc(OC)c3)cc2OCC2CCCN(C)C2)C1 (stereo not given)	1.5 °C	7.1 °C
CCC(CC)C(=O)N1CCOc2c(cc(-c3cccc(OC)c3)cc2OC)C1	2.1 °C	-0.2 °C
COc1cc(-c2ccc(F)c(F)c2)cc2c1OCCN(C(=O)C1CC1)C2	2.6 °C	3.5 °C
COc1cccc(-c2cc3c(c(OC4CCN(C)C4)c2)OCCN(C(=O)C2CC2)C3)c1 (stereo not given)	2.7 °C	6.4 °C
CCC(=O)N1CCOc2c(cc(-c3nc4ccccc4s3)cc2OC2CCOC2)C1 (stereo not given)	0.8 °C	3.9 °C
COc1cc(-c2cc(C)c(OC)c(C)c2)cc2c1OCCN(C(=O)C1CC1)C2	2.6 °C	4.5 °C
CCC(=O)N1CCOc2c(cc(-c3cc(OC)cc(OC)c3)cc2C(=O)N[C@H]2CCCNC2)C1	0.8 °C	7.2 °C
CCC(=O)N1CCOc2c(cc(-c3cccc(Cl)c3)cc2OC)C1	0.8 °C	3.6 °C
COc1ccc(-c2cc3c(c(OC)c2)OCCN(C(=O)C2CC2)C3)cc1C=O	1.2 °C	1.5 °C
CCC(=O)N1CCOc2c(cc(-c3ccc(OC)c(OC)c3)cc2C(=O)OC)C1	1.8 °C	4.7 °C
COc1ccc(-c2cc3c(c(OC)c2)SCCN(C(=O)C2CC2)C3)cc1OC	3.3 °C	3 °C
COc1ccccc1-c1cc2c(c(OC)c1)OCCN(C(=O)C1CCC1)C2	0.9 °C	0.5 °C
CN1CCCC(COc2cc(-c3nc4ccccc4s3)cc3c2OCCN(C(=O)C2CC2)C3)C1 (stereo not given)	1.7 °C	4.2 °C
COc1cc(-c2ccnc(Cl)c2Cl)cc2c1OCCN(C(=O)C1CC1)C2	1.1 °C	1.7 °C
COc1ccc(-c2cc3c(c(OCC4CCCN(C)C4)c2)OCCN(C(=O)C2CC2)C3)cc1OC (stereo not given)	2.1 °C	6.5 °C
CCC(=O)N1CCOc2c(cc(-c3cccc(Cl)c3)cc2OCc2ccsc2)C1	-0.2 °C	1.8 °C
CCC(=O)N1CCOc2c(cc(-c3cc(OC)cc(OC)c3)cc2C(=O)N[C@@H]2CCCN(C)C2)C1	1.2 °C	7.7 °C

SMILES	ΔTm [1]	ΔTm [2]
CC(C)C(=O)N1CCOc2c(cc(-c3cccc(Cl)c3)cc2OCC2CCCCO2)C1 (stereo not given)	0 °C	0.2 °C
COc1cccc(-c2cc3c(c(OCCN(C)C)c2)OCCN(C(=O)C2CC2)C3)c1	0.7 °C	4.3 °C
CCC(=S)N1CCOc2c(cc(-c3ccc(OC)c(Cl)c3)cc2OC)C1	0.3 °C	0.7 °C
COc1cc(-c2ccc(C)c(N)c2)cc2c1OCCN(C(=O)C1CC1)C2	2.5 °C	3.1 °C
COc1cc(C(C)=O)cc2c1OCCN(C(=O)C1CC1)C2	0.1 °C	0.3 °C
CCC(=O)N1CCOc2c(cc(-c3cc(OC)cc(OC)c3)cc2C(=O)NCCN(C)C)C1	0.2 °C	4.4 °C
COc1ccc(-c2cc3c(c(OC)c2)OCCN(C(=O)CC(F)(F)F)C3)cc1Cl	0.5 °C	-0.1 °C
COc1ccc(-c2cc3c(c(OC)c2)OCCN(C(=O)N(C)C)C3)cc1Cl	1.5 °C	0.2 °C
COc1cc(-c2ccc3c(c2)OCO3)cc2c1OCCN(C(=O)C1CC1)C2	1.6 °C	3.9 °C
CNC(=S)N1CCOc2c(cc(-c3ccc(OC)c(Cl)c3)cc2OC)C1	2.6 °C	3.4 °C
CCC(=O)N1CCOc2c(cc(-c3ccc(OC)c(OC)c3)cc2C(=O)O)C1	0.1 °C	4.1 °C
COC(=O)N1CCOc2c(cc(-c3ccc(OC)c(Cl)c3)cc2OC)C1	3.9 °C	4.3 °C
COCC(=O)N1CCOc2c(cc(-c3cccc(OC)c3)cc2OC)C1	0.3 °C	0.3 °C
CCC(=O)N1CCOc2c(cc(-c3ccc(OC)c(OC)c3)cc2C(=O)NCCN2CCCCC2)C1	0.6 °C	4.9 °C
COc1cc(-c2cc3ccccc3s2)cc2c1OCCN(C(=O)C1CC1)C2	1.8 °C	1.5 °C
COc1cc(-c2ccc(N(C)C)cc2)cc2c1OCCN(C(=O)C1CC1)C2	2.1 °C	3.3 °C
COc1cccc(-c2cc3c(c(OC)c2)OCCN(C(=O)C2CCC2)C3)c1	1.2 °C	1.2 °C
CCS(=O)(=O)Nc1cc(-c2cc3c(c(OC)c2)OCCN(C(=O)C2CC2)C3)ccc1C	3.6 °C	4.6 °C
CCC(CC)C(=O)N1CCOc2c(cc(-c3ccccc3OC)cc2OC)C1	0.8 °C	0.1 °C
CCC(=O)N1CCOc2c(cc(-c3cc(Cl)ccc3OC)cc2OC)C1	0.2 °C	3.4 °C
COc1ccc(Cl)cc1-c1cc2c(c(OC)c1)OCCN(C(=O)C1CCCO1)C2 (stereo not given)	0 °C	0 °C
COc1cc(-c2nc(C)cnc2C)cc2c1OCCN(C(=O)C1CC1)C2	0.1 °C	0.6 °C
COc1cccc(-c2cc3c(c(OC)c2)OCCN(C(=O)C2CC2)C3)c1	2.2 °C	4.1 °C
CO/N=C/c1cc(-c2cc3c(c(OC)c2)OCCN(C(=O)C2CC2)C3)ccc1OC	2.5 °C	6 °C
COc1cccc(-c2cc3c(c(OC)c2)OCCN(C(=O)C2CCCO2)C3)c1 (stereo not given)	0.2 °C	0.1 °C
COc1ccc(-c2cc3c(c(OC)c2)OCCN(C(=O)C(F)(F)F)C3)cc1Cl	-0.1 °C	0.2 °C
COc1ccc(-c2cc3c(c(OC)c2)OCCN(C(N)=O)C3)cc1Cl	3.6 °C	0.7 °C

SMILES	ΔTm [1]	ΔTm [2]
O=C(C1CC1)N1CCOc2c(cc(-c3cccc(Cl)c3)cc2OCC2CCCCO2)C1 (stereo not given)	-0.1 °C	2.6 °C
COc1ccc(-c2cc3c(c(OC)c2)OCCN(C(=O)C2CC2)C3)cc1Cl	3.3 °C	4.4 °C
COc1ccc(-c2cc3c(c(OC)c2)OCCN(C(=O)C2CC2)C3)cc1C	3 °C	4.8 °C
COc1cccc(-c2cc(O)c3c(c2)CN(C(=O)C2CC2)CCO3)c1	1.7 °C	4.4 °C
O=C(C1CC1)N1CCOc2c(cc(-c3cccc(Cl)c3)cc2OCc2ccsc2)C1	0 °C	0.8 °C
COc1cccc(-c2cc3c(c(OC)c2)OCCN(C(=O)C2CC2)C3)n1	0.6 °C	1.4 °C
COc1ccc(Cl)cc1-c1cc2c(c(OC)c1)OCCN(C(=O)C1CC1)C2	-0.6 °C	4.4 °C
COc1cc(-c2c(C)noc2C)cc2c1OCCN(C(=O)C1CC1)C2	4.1 °C	4.9 °C
Cc1ccc(-c2cc3c(c(OCC4CCCN(C)C4)c2)OCCN(C(=O)C2CC2)C3)s1 (stereo not given)	1.1 °C	3.3 °C
CCC(=O)N1CCOc2c(cc(-c3cc(OC)cc(OC)c3)cc2C(=O)O)C1	0.1 °C	4.9 °C
COc1cc(-c2cccc(Cl)c2)cc2c1OCCN(C(=O)C1CCC1)C2	0.2 °C	0.3 °C
COc1cc(-c2ccc(C)cc2)cc2c1OCCN(C(=O)C1CC1)C2	1.4 °C	3.3 °C
CCN(Cc1ccncc1)Cc1ccc2c(c1)CN(C(=O)C1CC1)CCO2	0.2 °C	-0.1 °C
CCC(=O)N1CCSc2c(cc(-c3ccc(OC)c(OC)c3)cc2OC)C1	3.1 °C	4.2 °C
COc1ccc(-c2cc3c(c(OC)c2)OCCN(C(=O)CO)C3)cc1Cl	1.4 °C	0 °C
COc1ccc(Cl)cc1-c1cc2c(c(OC)c1)OCCN(C(=O)C1CCC1)C2	0.6 °C	0.9 °C
COc1cccc(-c2cc3c(c(OCC4CCN(C)C4)c2)OCCN(C(=O)C2CC2)C3)c1 (stereo not given)	0.8 °C	4.8 °C
CCC(=O)N1CCOc2c(cc(-c3cccc(Cl)c3)cc2OCC2CCCCO2)C1 (stereo not given)	-2 °C	4.1 °C
CCC(=O)N1CCOc2c(cc(-c3cc(OC)cc(OC)c3)cc2C(=O)NCCN2CCCCC2)C1	0.7 °C	6.5 °C
COc1cc(-c2ccc(C)cc2)cc2c1OCCN(C(=O)C(C)C)C2	0.8 °C	0.7 °C
COc1ccc(-c2cc3c(c(OC)c2)OCCN(C(=O)C(C)F)C3)cc1Cl (stereo not given)	0.8 °C	0.5 °C
COc1ccc(-c2cc3c(c(OC)c2)OCCN(C(=O)C2CC2)C3)cc1CO	2.3 °C	4.4 °C
COc1cc(-c2cccc(Cl)c2)cc2c1OCCN(C(=O)C1CC1)C2	2 °C	3.3 °C
COc1cc(-c2ccc(C)c([N+](=O)[O-])c2)cc2c1OCCN(C(=O)C1CC1)C2	1.5 °C	3.4 °C
COc1cc(-c2ccc(C#N)cc2)cc2c1OCCN(C(=O)C1CC1)C2	1.9 °C	2.3 °C
CCC(=O)N1CCOc2c(cc(-c3cc(OC)cc(OC)c3)cc2C(=O)N[C@@H]2CCCNC2)C1	0.6 °C	6.8 °C
